The source made the active and inactive calls. No rule for the calls is given here.

By inhibition is commonly meant the relative decrease from the control value, in per cent.

The target of the experiment is Serine hydrolase RBBP9 (Homo sapiens) (UniProt O75884). Briefly: inhibition of RBBP9 probe labeling – biochemical, gel-based ABPP, FP-rhodamine, powder samples, orthogonal assay, late-stage follow-up (AID 2269). Conditions: recombinant RBBP9, gel-based ABPP, at 20 µM, hits give high values. The method, boiled down:
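Test system: recombinant RBBP9; also added: FP-rhodamine probe, 75 nM final; dosing: single compound concentration per test; schedule: compound preincubation with enzyme 30 min at 25 °C, probe labeling 45 min; detection: in-gel fluorescence after SDS-PAGE; evaluation: percent inhibition from integrated optical density of labeled bands; control set: DMSO vehicle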

Serine hydrolase RBBP9 (Homo sapiens), sequence (O75884 whole entry, looked up): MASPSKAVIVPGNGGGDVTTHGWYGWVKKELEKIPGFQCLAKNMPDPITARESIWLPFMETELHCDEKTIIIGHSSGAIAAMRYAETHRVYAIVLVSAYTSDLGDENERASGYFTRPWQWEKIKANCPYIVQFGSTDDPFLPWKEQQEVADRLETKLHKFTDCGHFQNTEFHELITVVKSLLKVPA

Take `C/C(=N\OC(=O)N1CCCCC1)c1nccs1`: the inhibition is 0% (inactive). Consider `C/C(=N\OC(=O)c1ccccc1)c1nccs1`, for which the inhibition is 62%. `COc1ccc(C(=O)O/N=C(\C)c2nccs2)cc1`: the inhibition is 60%. With `C/C(=N\OC(=O)C1CCCCC1)c1nccs1`, the inhibition was 91%.

Regarding `C#CCCC(=O)O/N=C(\C)c1nccs1`, the inhibition is 42% (inactive). As for `C/C(=N\OC(=O)c1cccc(C(F)(F)F)c1)c1nccs1`, the inhibition was 46% (inactive). Consider `CC(=O)ON=C(C)c1cc(C(C)(C)C)cc2c1CCC2(C)C`, for which the inhibition is 0% (inactive). For `CC(=O)O/N=C(\C)c1nccs1`, the inhibition is 0% (inactive). With `CC1=CC(=NOC(=O)/C=C/c2ccccc2)C=C(C)C1=O`, the inhibition was 78%. The same measure for `C/C(=N\OC(=O)c1cccc(Cl)c1)c1nccs1`: 63%; for `C/C(=N\OC(=O)c1ccccc1F)c1nccs1`: 64%.

For the compound `C/C(=N\OC(=O)c1ccc(-c2ccccc2)cc1)c1nccs1`, the inhibition was 4% (inactive). `C/C(=N\OC(=O)c1ccccc1Cl)c1ccc(Br)cc1`: the inhibition is 0% (inactive). For the compound `CC(=NOC(=O)c1ccc(S(=O)(=O)N2CCOCC2)cc1)c1cc2ccccc2o1`, the inhibition is 15% (inactive). The same measure for `CC(C)=NOC(=O)c1cn(-c2ccccc2)nc1-c1cccs1`: 0% (inactive); for `N/C(Cc1ccc(Cl)cc1)=N\OC(=O)C1CCCCC1`: 0% (inactive); for `NC(=O)C(=NOC(=O)c1ccccc1)c1nc(-c2ccc(Cl)cc2)cs1`: 57%. As to `C/C(=N\OC(=O)c1c(F)cccc1F)c1nccs1`, the inhibition is 66%. Consider `CC(=NOC(=O)c1c(-c2ccccc2Cl)noc1C)c1nccs1`, for which the inhibition was 17% (inactive).

With `NC(=NOC(=O)C1CCCCC1)c1cccc([N+](=O)[O-])c1`, the inhibition is 5% (inactive). For `NC(=O)C(=NOC(=O)c1ccccc1Cl)c1nc(-c2ccc(Br)cc2)cs1`, the inhibition was 0% (inactive). With `N/C(Cc1cccs1)=N\OC(=O)C12CC3CC(CC(C3)C1)C2`, the inhibition is 6% (inactive). As to `C/C(=N\OC(=O)c1ccc(I)cc1)c1nccs1`, the inhibition is 66%.

Regarding `C/C(=N\OC(=O)c1ccc(Cl)cc1)c1nccs1`, the inhibition is 78%. The same measure for `C/C(=N\OC(=O)c1c(-c2c(F)cccc2Cl)noc1C)c1nccs1`: 14% (inactive); for `COc1ccc(C(=O)O/N=C2\C=C(C)C(=O)C=C2C)cc1`: 76%; for `COc1ccc(C(=O)ON=C2C(C)=CC(=O)C=C2C)cc1`: 48% (inactive). Consider `C/C(=N\OC(=O)/C=C/c1ccccc1)c1nccs1`, for which the inhibition was 42% (inactive).

For the compound `COc1ccc(C(=O)ON=C2C=C(C)C(=O)C(C)=C2)cc1`, the inhibition is 93%. For `CC(=NOC(=O)c1ccc(-c2cc(Cl)ccc2Cl)o1)c1ccccc1`, the inhibition was 0% (inactive). Consider `C/C(=N\OC(=O)c1ccc([N+](=O)[O-])cc1)c1nccs1`, for which the inhibition is 15% (inactive). The same measure for `C/C(=N\OC(=O)c1ccc(F)cc1)c1nccs1`: 76%; for `C/C(=N\OC(=O)c1ccccc1O)c1cccs1`: 0% (inactive). As to `COc1ccc(/C(N)=N/OC(=O)C23CC4CC(CC(C4)C2)C3)cc1OC`, the inhibition is 28% (inactive). In the case of `CC(=NOC(=O)c1cn(-c2ccccc2)nc1-c1ccc(Cl)cc1)c1ccccc1`, the inhibition is 10% (inactive). In the case of `CC(C)=NOC(=O)c1cn(-c2ccccc2)nc1-c1ccc(F)cc1`, the inhibition was 0% (inactive). With `CC(=NOC(=O)c1ccc(-c2ccccc2)cc1)c1cccs1`, the inhibition was 0% (inactive).
